Positions count from the first letter of the chain named. Where two headings read alike, the source gives them in different places.
Experiments:
[1] = tested on: rod and olfactory CNG channels; assay: Comparison of DAG analogues on cloned CNG channels; assay type: biochemical; conditions: data not shown
[2] = target: T1, rat olfactory CNG channel (CNG2, α homomultimer) (Rattus norvegicus, UniProt Q00195); assay type: biochemical
T1 sequence (Q00195 1-664): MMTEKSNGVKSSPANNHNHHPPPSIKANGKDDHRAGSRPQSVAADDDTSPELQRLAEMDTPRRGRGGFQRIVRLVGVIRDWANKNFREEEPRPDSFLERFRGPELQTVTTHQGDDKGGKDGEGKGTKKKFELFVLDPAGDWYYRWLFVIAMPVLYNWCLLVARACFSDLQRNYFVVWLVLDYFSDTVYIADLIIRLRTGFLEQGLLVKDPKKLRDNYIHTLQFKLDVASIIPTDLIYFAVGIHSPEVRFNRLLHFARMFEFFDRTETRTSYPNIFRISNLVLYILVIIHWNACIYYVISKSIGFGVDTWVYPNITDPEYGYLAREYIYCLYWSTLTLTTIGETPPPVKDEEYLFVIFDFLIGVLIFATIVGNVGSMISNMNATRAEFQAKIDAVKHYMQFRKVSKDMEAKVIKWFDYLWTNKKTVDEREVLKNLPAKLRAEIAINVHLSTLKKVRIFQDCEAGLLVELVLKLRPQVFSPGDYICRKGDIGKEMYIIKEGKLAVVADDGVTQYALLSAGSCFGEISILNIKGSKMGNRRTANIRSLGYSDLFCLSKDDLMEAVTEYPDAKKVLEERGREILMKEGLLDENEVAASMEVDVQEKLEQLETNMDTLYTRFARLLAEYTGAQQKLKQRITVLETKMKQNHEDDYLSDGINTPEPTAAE

CNG channels = conditions: ref Fodor et al. 1997; cited from earlier work
[3] = ref Marsh and Phil 1990; cited from earlier work
[4] = target: T2, CHM 13 rod/olfactory chimeric CNG channel (Bos taurus / Rattus norvegicus, UniProt Q00194+Q00195); assay: DAG dose-response on chimera CHM13, inside-out patches from Xenopus oocytes; assay type: biochemical, bovine/rat; conditions: saturating 2 mM cGMP, six patches
T2 sequence (Q00194 1-690): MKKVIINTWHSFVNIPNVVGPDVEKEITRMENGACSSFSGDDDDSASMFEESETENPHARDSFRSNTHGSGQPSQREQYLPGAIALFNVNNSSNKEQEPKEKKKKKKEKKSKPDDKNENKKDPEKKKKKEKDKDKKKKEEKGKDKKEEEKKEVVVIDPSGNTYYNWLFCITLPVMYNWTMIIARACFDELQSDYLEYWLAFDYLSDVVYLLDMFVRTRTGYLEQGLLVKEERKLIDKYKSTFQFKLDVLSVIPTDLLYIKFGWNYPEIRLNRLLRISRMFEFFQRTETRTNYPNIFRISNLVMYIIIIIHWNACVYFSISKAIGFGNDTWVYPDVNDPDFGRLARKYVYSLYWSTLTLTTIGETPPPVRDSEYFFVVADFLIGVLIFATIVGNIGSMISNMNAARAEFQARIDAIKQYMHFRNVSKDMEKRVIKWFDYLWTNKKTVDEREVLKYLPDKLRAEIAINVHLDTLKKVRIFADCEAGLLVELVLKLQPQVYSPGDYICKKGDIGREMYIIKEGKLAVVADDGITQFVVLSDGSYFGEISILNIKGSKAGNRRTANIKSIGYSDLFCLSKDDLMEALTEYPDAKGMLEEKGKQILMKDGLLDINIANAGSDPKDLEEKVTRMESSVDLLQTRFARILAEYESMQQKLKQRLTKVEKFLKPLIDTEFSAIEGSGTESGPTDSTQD
T2 sequence (Q00195 1-664): T1 sequence (Q00195 1-664)
Procedure, shortened: (§1)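 Chimera cRNA injected into Xenopus oocytes, held at 15°C overnight then 18°C for 1–10 d; vitelline membrane removed. […] 1,2-DiC8 from DMSO stock added stepwise to bath (0.05–48 μM; DMSO <1.2%). Leak-subtracted currents; Hill fit to averaged data, scaled to maximal inhibition.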

[5] = target: T3, bovine rod CNG channel (CNG1, α homomultimer) (Bos taurus, UniProt Q00194); assay type: biochemical
T3 sequence (Q00194 1-690): T2 sequence (Q00194 1-690)

[6] = target: T4, CHM 11 rod/olfactory chimeric CNG channel (Bos taurus / Rattus norvegicus, UniProt Q00194+Q00195); assay: DAG dose-response on chimera CHM11, inside-out patches from Xenopus oocytes; assay type: biochemical, bovine/rat; conditions: saturating 2 mM cGMP, five patches
T4 sequence (Q00194 1-690): T2 sequence (Q00194 1-690)
T4 sequence (Q00195 1-664): T1 sequence (Q00195 1-664)
Procedure, shortened: as §1

[7] = target: T5, CHM 3 rod/olfactory chimeric CNG channel (Bos taurus / Rattus norvegicus, UniProt Q00194+Q00195); assay: DAG dose-response on chimera CHM3, inside-out patches from Xenopus oocytes; assay type: biochemical, bovine/rat; conditions: saturating 2 mM cGMP, 4 patches
T5 sequence (Q00194 with tags, fused parts or gaps): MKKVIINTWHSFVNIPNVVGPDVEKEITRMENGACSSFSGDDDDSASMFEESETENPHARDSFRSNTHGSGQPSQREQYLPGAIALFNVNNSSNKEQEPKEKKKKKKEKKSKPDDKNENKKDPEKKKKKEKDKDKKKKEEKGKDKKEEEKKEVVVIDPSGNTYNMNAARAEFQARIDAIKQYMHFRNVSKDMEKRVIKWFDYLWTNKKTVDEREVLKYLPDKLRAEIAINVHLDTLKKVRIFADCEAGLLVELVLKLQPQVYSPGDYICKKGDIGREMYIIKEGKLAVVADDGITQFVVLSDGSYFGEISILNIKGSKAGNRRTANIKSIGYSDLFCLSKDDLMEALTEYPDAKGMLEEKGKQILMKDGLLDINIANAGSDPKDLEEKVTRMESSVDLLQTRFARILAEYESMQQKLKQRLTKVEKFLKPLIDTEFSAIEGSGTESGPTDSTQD
T5 sequence (Q00195 147-381): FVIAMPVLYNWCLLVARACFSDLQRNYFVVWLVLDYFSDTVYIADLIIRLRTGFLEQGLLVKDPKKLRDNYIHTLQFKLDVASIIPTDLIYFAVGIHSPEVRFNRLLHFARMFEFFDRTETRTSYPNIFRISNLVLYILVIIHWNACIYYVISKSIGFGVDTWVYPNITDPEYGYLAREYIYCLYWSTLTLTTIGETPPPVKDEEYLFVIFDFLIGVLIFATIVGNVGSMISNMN
Procedure, shortened: as §1

[8] = target: T6, mouse olfactory CNG channel (Mus musculus, UniProt Q62398); assay: Single-channel recording of olfactory channel with DAG; assay type: biochemical; conditions: +80 mV, saturating cGMP, with and without DAG
T6 sequence (Q62398 1-664): T1 sequence (Q00195 1-664) with P50S, Q69R, V77I, D115G, G118D, V297A, D611E, T661A, A662V
Procedure, shortened: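 Three to five continuous 1-s records per condition, filtered at 5 kHz and sampled at 25 kHz. Amplitude histograms from full records were fit with Gaussians to obtain mean single-channel current.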

[9] = target: T7, mutant rod CNG channel H468Q (H468Q and A483V), α homomultimer (Bos taurus, UniProt Q00194, A483V/H468Q); assay type: biochemical, bovine
T7 sequence (Q00194 1-690 H468Q/A483V): T2 sequence (Q00194 1-690) with H468Q, A483V

Compound: CCCCCCCC(=O)OCC(O)COC(=O)CCCCCCC [1,3-DiC8]
- effectiveness of inhibition relative to 1,2-DiC8 [1]: just as effective as 1,2-DiC8

Compound: Nc1nc2c(ncn2[C@@H]2O[C@@H]3COP(=O)(O)O[C@H]3[C@H]2O)c(=O)[nH]1 [cGMP]
- EC50 ([2]; read-out: K1/2 for activation by cGMP, with 0.5 μM DAG, +100 mV, single patch): 4000 nM
- Hill coefficient n of cGMP activation ([2]; with 0.5 μM DAG): 2.8
- Hill coefficient n of cGMP activation ([2]; without DAG): 2.8

Compound: CCCCNc1ccc(C(=O)OCCN(C)C)cc1 [tetracaine]
- Hill coefficient of inhibition (CNG channels): ~1

Compound: CCCCCCCC(=O)OC[C@H](COP(=O)([O-])OCC[N+](C)(C)C)OC(=O)CCCCCCC [1,2-dioctanoyl phosphatidylcholine]
- critical micelle concentration [3]: 270 µM

Compound: CCCCCCCC(=O)OC[C@H](CO)OC(=O)CCCCCCC [DAG, 1,2-dioctanoyl-sn-glycerol]
- Hill coefficient n of DAG inhibition [4]: 2.8
- factor of increase of cGMP K1/2 ([5]; 0.5 μM DAG): 3.2
- reduction in the maximal current with DAG ([5]; 0.5 μM DAG, cGMP dose-response): 29%
- IC50 ([5]; IC50 for DAG inhibition, saturating 2 mM cGMP, 11 patches): 830 nM
- Hill coefficient n of DAG inhibition ([5]; low cGMP (~30 μM), single patch): 1.3
- DAG concentration completely suppressing cGMP-activated currents ([5]; saturating 2 mM cGMP): ~3 µM
- Hill coefficient n of DAG inhibition ([5]; saturating 2 mM cGMP): 1.7
- INmax (maximal inhibition by DAG) ([5]; saturating 2 mM cGMP): 100%
- Hill coefficient n of DAG inhibition [6]: 1.6
- Hill coefficient n of DAG inhibition [7]: 1.6
- factor of increase of cGMP K1/2 ([2]; 0.5 μM DAG): 2.2
- reduction in the maximal current with DAG ([2]; 0.5 μM DAG, cGMP dose-response): 3%
- inhibition of cGMP-activated current by DAG ([2]; 0.5 μM DAG, saturating 100 μM cGMP): small effect
- Hill coefficient n of DAG inhibition ([2]; low cGMP (1.5 μM), single patch): 1.4
- Hill coefficient n of DAG inhibition ([2]; saturating 100 μM cGMP): 1.4
- INmax (maximal inhibition by DAG) ([2]; saturating 100 μM cGMP): 31%
- suppression of cGMP-activated currents at high DAG ([2]; saturating (100 μM) cGMP, DAG as high as 12 μM): only partial suppression
- difference between DAG IC50 of rod and olfactory channel ([2]; saturating cGMP, rod vs olfactory): approximately a fourfold difference
- single-channel amplitude with DAG [8]: 3.2 pA
- IC50 [9]: 330 nM
- single-channel amplitude with DAG ([9]; +80 mV, saturating cGMP, with and without 0.25 μM DAG, patch with two channels): 2.1 pA
- extent of inhibition by DAG ([9]; saturating cGMP): fully inhibited
